Screening results (PubChem)
This is one part of a sample in which hits are shown more often than they occur.
GASC1 inh: KDM4C (human) demethylase inhibition; GST-KDM4C 2-372, H3K9me3 peptide, LANCE TR-FRET; 96,000 compounds, 0.15% hits; inhibition, % at 12.5 µM; AID 720574;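 active = mean replicate inhibition above about 25%, with at least 55% of replicates also reaching it, limit read from the data, passing the limit was not always enough; inconclusive = only one of those two conditions met; inactive = neither condition met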
Target sequence (Q9H3R0 2-372 limits assumed): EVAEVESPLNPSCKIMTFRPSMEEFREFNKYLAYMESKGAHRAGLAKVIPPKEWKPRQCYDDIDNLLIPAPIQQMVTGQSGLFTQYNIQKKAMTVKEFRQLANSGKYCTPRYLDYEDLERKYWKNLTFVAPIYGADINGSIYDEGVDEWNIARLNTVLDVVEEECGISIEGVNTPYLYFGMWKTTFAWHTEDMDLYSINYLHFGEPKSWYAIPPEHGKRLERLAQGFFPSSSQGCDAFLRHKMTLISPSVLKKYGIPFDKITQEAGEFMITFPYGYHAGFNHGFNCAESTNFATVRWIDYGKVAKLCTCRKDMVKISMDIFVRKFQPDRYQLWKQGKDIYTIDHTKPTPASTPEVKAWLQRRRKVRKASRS
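Material: GST-tagged GASC-1 (JMJD2C) catalytic fragment, aa 2-372 / Quantity: enzyme final amount 10 nM / Medium: HEPES buffer, pH 7.5, plus ascorbate / Doses: one test concentration per compound / Incubation: 30 min reaction, 60 min detection, RT / Measured by: LANCE TR-FRET / Read-out: inhibition from TR-FRET ratio decrease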
IDH1 R132H inh: inhibitors of human IDH1 R132H. O75874. IDH1 R132H reductase, diaphorase/resazurin fluorescence, 60 min. inhibition, % at 10 µM. 70,000 compounds, 0.18% hits; in the data active = inhibition above about 34%; inconclusive = no clear call, values can overlap the other calls; inactive = below about 11%
T cruzi growth-1: inhibitors of T. cruzi proliferation. T. cruzi beta-gal in NIH3T3, GalScreen luminescence, 90 h. inhibition, % at 8.34 µM. 77,000 compounds, 5.9% hits. AID 624255;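 active = mean inhibition above about 93%, with at least 55% of replicates each passing it, limit read from the data, passing the limit was not always enough; inconclusive = only one of those two conditions holds; inactive = neither condition holds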
T cruzi growth-2: inhibitors of T. cruzi proliferation; shares compounds with T cruzi growth-1; T. cruzi beta-gal in NIH3T3, GalScreen luminescence, 90 h; inhibition, % at 8.35 µM; 5,600 compounds, 72% hits;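 active = mean replicate inhibition above about 95% and at least 55% of replicates individually reaching it, limit read from the data; inconclusive = only one of the two criteria is met; inactive = neither criterion is met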
T cruzi growth-3: blocks T. cruzi growth in NIH3T3 host cells | shares compounds with T cruzi growth-1 | T. cruzi beta-gal in NIH3T3, GalScreen luminescence, 90 h | inhibition, % at 2.09 µM | 5,600 compounds, 21% hits | AID 651740;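 active = mean inhibition above about 95%, with at least 55% of replicates also reaching it, limit read from the data; inconclusive = meets just one of the two conditions; inactive = meets neither condition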
NIH3T3 tox: kills mouse NIH/3T3 fibroblasts; shares compounds with T cruzi growth-1; NIH/3T3 viability, CellTiter-Glo ATP luminescence, 90 h; cytotoxicity (signal decrease), % at 8.35 µM; 5,600 compounds, 14% hits;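 active = mean signal decrease across replicates above about 35% based on untreated-well scatter, with enough replicates individually passing, limit read from the data; inconclusive = no rule stated though some were filed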
NIH3T3 tox 2: kills mouse NIH/3T3 fibroblasts; shares compounds with T cruzi growth-1; NIH/3T3 viability, CellTiter-Glo ATP luminescence, 90 h; inhibition, % at 24.9 µM; 5,600 compounds, 56% hits; AID 651744;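 active = mean loss of cell viability signal at or above a set limit, and enough replicates individually reaching it; inconclusive = meets only the mean limit or only the replicate share; inactive = meets neither condition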
A number is an active result; n = inactive; u = inconclusive; x = no result shown.

SMILES	GASC1 inh	IDH1 R132H inh	T cruzi growth-1	T cruzi growth-2	T cruzi growth-3	NIH3T3 tox	NIH3T3 tox 2
CN(CC(=O)Nc1ccc(Cl)cc1C(F)(F)F)S(=O)(=O)c1ccc(Br)cc1	x	n	x	x	x	x	x
CC(C)CC#Cc1ccc2c(c1)O[C@H](CN(C)C(=O)Cc1ccccc1)[C@@H](C)CN([C@@H](C)CO)S2(=O)=O	n	n	127	104	111	n	104
COCCNC(=O)C[C@H]1C[C@@H]2c3cc(NC(=O)c4ccc5c(c4)OCO5)ccc3O[C@@H]2[C@@H](CO)O1	n	n	x	x	x	x	x
C[C@@H]1CN([C@@H](C)CO)C(=O)c2cc(NC(=O)Nc3ccc(F)cc3)ccc2O[C@@H](C)CCCCO[C@H]1CN(C)CC1CCCCC1	n	n	115	n	n	n	104
COCCNC(=O)CC1Sc2ccccc2NC1=O (centres undefined)	x	n	x	x	x	x	x
C[C@@H]1CN([C@H](C)CO)C(=O)Cc2cc(NC(=O)CCCCCC(=O)Nc3ccccc3N)ccc2O[C@H]1CN(C)Cc1ccccc1	n	n	n	x	x	x	x
CC(C)CC#Cc1ccc2c(c1)O[C@H](CN(C)C(=O)c1cccc(F)c1)[C@@H](C)CN([C@@H](C)CO)S2(=O)=O	n	n	126	99	102	n	106
COc1ccc(-c2cc(C(F)F)n3ncc(C(=O)N(C)Cc4cnn(C)c4C)c3n2)cc1	x	n	x	x	x	x	x
CC(C)NC(=O)Nc1ccc2c(c1)C(=O)N([C@H](C)CO)C[C@@H](C)[C@H](CN(C)Cc1ccccc1)OCCCC[C@H](C)O2	n	n	n	x	x	x	x
CC(C)C#Cc1ccc([C@@H]2[C@@H](CO)N(C(=O)c3ccccn3)[C@H]2C#N)cc1	n	x	n	x	x	x	x
C=C(C)Cn1c(SCc2nc3ccccc3[nH]2)nc2sc3c(c2c1=O)CCC3	x	n	x	x	x	x	x
Cc1ccc(S(=O)(=O)N(C)C[C@H]2Oc3ccc(NS(=O)(=O)c4c(C)noc4C)cc3C(=O)N([C@H](C)CO)C[C@@H]2C)cc1	n	n	n	x	x	x	x
C[C@@H]1CCCCO[C@@H](CN(C)C(=O)NC2CCCCC2)[C@H](C)CN([C@H](C)CO)C(=O)c2cc(NC(=O)C3CCCCC3)ccc2O1	n	x	n	x	x	x	x
CC(C)CC#Cc1ccc2c(c1)O[C@H](CN(C)C(=O)c1ccccc1F)[C@@H](C)CN([C@@H](C)CO)S2(=O)=O	n	n	103	103	u	n	105
O=C(Nc1ccc(F)cc1)N1CCCCN2[C@H](CO)[C@H](c3ccc(-c4ccccc4F)cc3)[C@@H]2C1	x	x	115	108	n	n	52
CCC(Sc1nnc2c3ccccc3n(C)c2n1)C(=O)Nc1ncccc1Cl (centres undefined)	x	n	x	x	x	x	x
C[C@@H]1CN([C@@H](C)CO)S(=O)(=O)c2ccc(C#CCN(C)C)cc2O[C@H]1CN(C)C(=O)CC1CC1	n	n	u	96.6	n	n	n
Cc1ccc(NC(=O)CSc2nnc(N)s2)c(Br)c1	x	n	x	x	x	x	x
COc1cccc(-c2nn(C)c3sc(C(=O)N4CCCCCC4)cc23)c1	x	n	x	x	x	x	x
C[C@H](CO)N1C[C@H](C)[C@@H](CN(C)C(=O)Nc2cccc(F)c2)Oc2cc(/C=C/c3ccccc3)ccc2S1(=O)=O	n	n	121.5	98.7	114.3	n	35.3
COc1ccc(S(=O)(=O)N(C)C[C@H]2OCCCC[C@H](C)Oc3ccc(NS(=O)(=O)c4ccccc4)cc3C(=O)N([C@@H](C)CO)C[C@H]2C)cc1	n	x	n	x	x	x	x
C[C@H](CO)N1C[C@H](C)[C@H](CN(C)Cc2ccc(Cl)c(Cl)c2)Oc2c(NC(=O)Nc3ccc(F)cc3)cccc2C1=O	n	x	n	x	x	x	x
COc1cccc(S(=O)(=O)N2CC[C@@H]3[C@H]2c2cc(C#Cc4cccnc4)ccc2N[C@@H]3CO)c1	n	x	u	106.8	n	n	42.9
O=C(Nc1ccc(F)cc1)N1C[C@H]2[C@@H](c3ccccc31)[C@@H](CO)N2Cc1ccccc1Cl	n	x	u	101	n	n	n
C[C@@H]1CN([C@@H](C)CO)C(=O)Cc2cc(NC(=O)Nc3ccc(F)cc3)ccc2O[C@@H]1CN(C)Cc1ccncc1	x	n	n	x	x	x	x
SMILES	GASC1 inh	IDH1 R132H inh	T cruzi growth-1	T cruzi growth-2	T cruzi growth-3	NIH3T3 tox	NIH3T3 tox 2
CCC(=O)N(C)C[C@@H]1Oc2cc(C#CCC(C)C)ccc2S(=O)(=O)N([C@@H](C)CO)C[C@H]1C	n	n	n	x	x	x	x
C[C@H](CO)N1C[C@H](C)[C@H](CN(C)C(=O)Nc2cc(F)ccc2F)Oc2cc(-c3cccc(C#N)c3)ccc2S1(=O)=O	n	n	x	x	x	x	x
O=C(Cc1ccccc1)N1CC[C@@H]2[C@H]1c1cc(-c3ccccc3F)ccc1N[C@@H]2CO	n	x	113	n	n	n	53
O=C(NCc1ccco1)c1ccc(NC(=O)c2cccs2)cc1	x	n	x	x	x	x	x
C[C@@H]1CCCCO[C@H](CN(C)S(=O)(=O)c2cccs2)[C@H](C)CN([C@@H](C)CO)C(=O)c2cc(NC(=O)Nc3ccc(C(F)(F)F)cc3)ccc2O1	n	x	u	103.8	113.2	n	n
CCN1CCN(C(=O)C(C)N(c2ccccc2)S(C)(=O)=O)CC1 (centres undefined)	x	n	x	x	x	x	x
COc1ccc(OC)c(NC(=O)COc2ccc(F)cc2)c1	x	n	x	x	x	x	x
Cc1ccc(-c2ccc3c(c2)O[C@H](CN(C)Cc2cncnc2)[C@@H](C)CN([C@H](C)CO)S3(=O)=O)cc1	n	n	102	102	n	42	65
Cc1ccc(Cl)cc1NC(=O)CSc1nnc(-c2ccc([N+](=O)[O-])cc2)n1-c1ccccc1	x	n	x	x	x	x	x
Cc1ccccc1-c1nc(SCC(=O)Nc2sc3c(c2C#N)CCCC3)n[nH]1	x	n	x	x	x	x	x
C[C@@H]1CN([C@@H](C)CO)S(=O)(=O)c2ccc(C#CCN(C)C)cc2O[C@H]1CN(C)C(=O)C1CCCCC1	n	x	x	x	x	x	x
CCN1[C@@H]2c3ccc(C4=CCCC4)c(=O)n3C[C@@H]2[C@@H](CO)[C@@H]1C(=O)NC1Cc2ccccc2C1	n	x	n	x	x	x	x
C[C@@H]1CCCCO[C@H](CN(C)S(=O)(=O)c2ccc(Cl)cc2)[C@H](C)CN([C@H](C)CO)C(=O)c2cc(NC(=O)C3CCCCC3)ccc2O1	n	n	110	101	108	n	n
Cc1nc(-c2cc(C#N)c(Oc3ccc(C(F)(F)F)cc3)nc2C)cs1	x	n	x	x	x	x	x
C[C@@H]1CCCCO[C@@H](CN(C)C(=O)Nc2ccccc2)[C@H](C)CN([C@@H](C)CO)C(=O)c2cc(NS(=O)(=O)c3ccc(Cl)cc3)ccc2O1	n	x	u	108.2	n	n	n
Cc1cc(NC(=O)CN(c2ccc(Cl)cc2)S(C)(=O)=O)ccc1Br	x	n	x	x	x	x	x
C[C@@H]1CN([C@H](C)CO)C(=O)c2cc(NC(=O)Cc3cn(C)c4ccccc34)ccc2O[C@@H]1CN(C)Cc1ccc(C(=O)Nc2ccccc2N)cc1	n	n	n	x	x	x	x
C[C@@H]1CN([C@H](C)CO)C(=O)c2cc(NC(=O)Nc3cccc4ccccc34)ccc2O[C@@H](C)CCCCO[C@H]1CN(C)Cc1ccc(Cl)c(Cl)c1	n	n	x	x	x	x	x
